CCR6 antagonist: antagonists of human CCR6 receptor; actives 0.49% (n = 340,000); AID 493098; inhibition, % at 20 µM; CHO-K1 CCR6 PathHunter beta-arrestin, luminescence, CCL20-stimulated;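 active = compounds whose inhibition of the agonist-driven luminescence signal at 20 µM reaches about 50%, limit read from the data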;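 also: cells stimulated with CCL20 at 14 nM final; plate controls were DMSO with CCL20 for no effect and DMSO without agonist for full effect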
EBI2 block: blocks human EBI2 receptor beta-arrestin signaling | EBI2 beta-arrestin recruitment, luminescence, 7a,25-OHC stimulated | AID 651636 | actives 0.81% (n = 360,000) | inhibition, % at 5 µM | P32249; in the data active = inhibition above about 38%;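 also: enzyme fragment complementation signal reports receptor beta-arrestin coupling in cells; 0% = agonist plus DMSO wells and 100% = wells without agonist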
Target sequence (P32249 whole entry, looked up, the tested form may be a part): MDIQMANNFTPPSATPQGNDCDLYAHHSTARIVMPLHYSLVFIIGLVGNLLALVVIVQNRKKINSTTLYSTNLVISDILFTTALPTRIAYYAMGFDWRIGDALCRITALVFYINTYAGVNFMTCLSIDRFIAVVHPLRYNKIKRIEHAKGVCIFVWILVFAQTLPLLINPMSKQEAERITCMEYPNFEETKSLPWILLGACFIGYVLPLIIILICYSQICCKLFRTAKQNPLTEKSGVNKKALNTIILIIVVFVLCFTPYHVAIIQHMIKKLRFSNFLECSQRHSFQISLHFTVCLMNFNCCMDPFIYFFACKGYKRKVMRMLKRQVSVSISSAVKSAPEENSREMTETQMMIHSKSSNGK
CXCR6 block: CXCR6 (human) receptor inhibition; CHO-K1 PathHunter CXCR6 beta-arrestin, luminescence; inhibition, % at 20 µM; actives 0.36% (n = 360,000); in the data active = inhibition above about 34%, passing the limit was not always enough;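 also: antagonist mode with CXCL16 agonist at 10 nM final; 0% = 10 nM CXCL16 with DMSO and 100% = unstimulated wells without agonist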
APJ ag: APJ receptor agonism; CHO-K1 APJ PathHunter beta-arrestin, luminescence; 0% DMSO wells, 100% apelin; activation, % at 20 µM; AID 2520; actives 0.11% (n = 330,000); P35414;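 active = activation more than six SD over the plate average, tested at 20 µM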;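 also: 0% = DMSO alone and 100% = apelin-13 at 10 nM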
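Incubation: overnight seeding, 90 min compound at 25 °C, 1 h detection; test system: PathHunter CHO-K1 APJ (AGTRL-1) beta-arrestin reporter cells; amount: 1000 cells/well; doses: one dose, 20 µM compound, 1% DMSO; measured by: beta-gal luminescence; measure: agonist-driven arrestin binding to APJ; benchmarks: negative DMSO alone, positive Apelin-13 at 10 nM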
APJ antag: blocks the human apelin receptor APJ | CHO-K1 APJ beta-arrestin complementation, luminescence | inhibition, % at 20 µM | actives 0.32% (n = 330,000);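 active = inhibition above about 40% at 20 µM, limit read from the data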;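 also: cells challenged with 10 nM apelin-13 agonist together with compound; plate controls were apelin-13 plus DMSO wells for no effect and DMSO wells lacking apelin-13 for full effect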
* marks the source's active call; other numbers are inactive results; nt = no result given. An excerpt weighted towards active compounds, which were near 1.5% of everything screened.

SMILES	CCR6 antagonist	EBI2 block	CXCR6 block	APJ ag	APJ antag
COCCCNC(=O)C[C@@H]1C[C@@]2(C(=O)OC)CC(C)(C)CC=C2N(Cc2ccc3c(c2)OCO3)C1=O	nt	2	nt	nt	nt
Cc1ccc2c(c1)C(=O)C(=O)N2CCOc1ccccc1	51*	-9	12	-7	10
COc1ccccc1-c1cc(C(=O)Nc2cc(C)n(Cc3ccc(Cl)cc3)n2)no1	13	52*	-6	-2	-8
O=C(c1ccccc1)N1CCC(c2nc(-c3ccc(S(=O)(=O)N4CCOCC4)cc3)no2)CC1	-2	21	8	-2	21
CCCCc1nc2cc(C(=O)NCc3cc(C)n(C)n3)ccc2o1	-1	-7	-2	-3	3
O=C(N/N=C/c1cc(Cl)ccc1O)c1ccncc1	-2	50*	-9	10	-40
CCCCCCCCCCC[N+](C)(C)CC/C=C1/c2ccccc2Sc2ccc(Cl)cc21	11	-3	4	1	3
O=C(NCc1ccncc1)C1CCN(S(=O)(=O)c2ccc(F)cc2)CC1	9	-3	2	-2	4
COc1ccc(Nc2ccc(OC)cc2)cc1	-22	10	9	1	-18
COc1cc(N2C(=O)C=CC2=O)c(OC)cc1Cl	nt	6	75*	-1	2
Nc1ccc2c(c1)C(=O)C(=O)c1ccccc1-2	71*	-19	27	13	-34
O=S(=O)(Nc1cccc2ncccc12)c1cccs1	88*	60*	79*	-14	88*
O=C(Nc1cc(Cl)cc2c1-c1ccc(Cl)cc1C2O)C(Cl)Cl (configuration not stated)	30	44*	-1	nt	nt
Cc1ccc(C(=O)OCC(=O)c2ccc(S(=O)(=O)N3CCCCC3)cc2)o1	53*	20	32	-19	36
Cc1nnc(NCC=Cc2ccccc2)s1	nt	0	-4	nt	nt
CCNc1c(C(=O)O)ccc2c1C(=O)c1ccccc1C2=O	11	-7	7	-3	19
Cc1oc2c(c1C(=O)c1ccccc1)C(=O)C(=O)c1ccccc1-2	71*	-4	36	9	-11
CCN(C(=O)c1cc(S(=O)(=O)N2CCOCC2)cn1C)c1cccc(C)c1	-1	-5	-10	-5	4
Cc1cc(C)cc(N2CC(C)Cn3c2nc2c3c(=O)[nH]c(=O)n2C)c1 (configuration not stated)	-1	-1	3	-4	23
COc1ccc(C(=O)/C=C/c2ccccc2F)c(OC(=O)c2ccc([N+](=O)[O-])cc2)c1	15	11	8	-1	-5
O=c1oc(-c2ccccc2F)nc2c1cnn2-c1ccccc1	52*	20	38	-3	19
Cc1ccc2c(c1)c1ccc3c(c1n2C)C(=O)C=CC3=O	106*	5	60*	-5	40
CCOC(=O)c1c(N)sc(N)c1C(=O)OCC	23	12	17	-12	61*
CSc1nnc(NC(=O)c2ccc(S(=O)(=O)N3CCOCC3)cc2)s1	-1	-13	2	-6	5
O=C(c1cc2cc(Cl)ccc2[nH]1)N1CCCCC1	13	27	-5	-2	17
SMILES	CCR6 antagonist	EBI2 block	CXCR6 block	APJ ag	APJ antag
CCOC(=O)c1c(N2C(=O)C=CC2=O)sc(C)c1C	nt	1	61*	1	-5
CC(C)=CCCC(C)CN1CCC(N2CCC(C(=O)NC(C)C)CC2)CC1 (configuration not stated)	5	-9	-3	-1	-8
S=C(NCc1ccccn1)NN=Cc1ccccn1	61*	-18	34	nt	nt
O=C(CCNC(=O)c1ccccc1Cl)Nc1cccc(S(=O)(=O)N2CCCC2)c1	6	8	3	-1	6
COc1ccc(OCC(=O)Nc2ccc(N3CCN(Cc4ccccc4F)CC3)cc2)cc1	5	10	7	-1	8
O=C(NN=Cc1cc([N+](=O)[O-])ccc1O)c1cccc2ccccc12	49	9	15	nt	nt
O=C(NN=C1c2ccccc2-c2ccccc21)c1cccc(Br)c1	47	13	46*	-4	40
CC1CCCN(C2=NC(=O)/C(=C/c3cn(-c4ccccc4)nc3-c3cccc(S(=O)(=O)N(C)C)c3)S2)C1 (configuration not stated)	-7	68*	17	-1	7
COc1cc(/C=C(\C#N)c2nc3ccc(C)cc3[nH]2)cc([N+](=O)[O-])c1O	51*	9	24	nt	nt
O=C1OC2(c3ccccc31)c1cc(I)c(O)c(I)c1Oc1c2cc(I)c(O)c1I	nt	nt	nt	-9	46*
CS(=O)(=O)c1ccc(C(=O)OCC(=O)NC23CC4CC(CC(C4)C2)C3)cc1[N+](=O)[O-]	47	65*	10	5	24
O=C(Nc1ccccc1N1CCOCC1)c1ccc(Br)o1	51*	7	1	-4	4
O=[N+]([O-])c1ccc(Oc2ccc(C(F)(F)F)cn2)cc1	13	8	-11	-3	1
COc1cc2cnc(-c3ccccc3)c(C(=O)c3ccc(F)cc3)c2cc1OC	14	9	0	0	5
COc1ccc(C(=O)c2sc3nc(C)cc(-c4cccs4)c3c2N)cc1OC	12	55*	-5	nt	nt
C=CCn1c(Sc2ncc([N+](=O)[O-])s2)n[nH]c1=O	56*	6	42*	11	31
O=C(/C=C/c1cccs1)c1ccc(NC(=O)c2cccc(Br)c2)cc1	14	58*	11	-2	-16
NC(=O)C1CCN(c2nc(-c3ccc4ccccc4c3)cs2)CC1	13	-1	-1	1	3
O=C(NC(=S)Nc1ccccc1C(=O)O)c1cncc(Br)c1	-6	1	-12	-4	21
CCN(CC)Cc1nc2c(c(=O)[nH]1)C(CC)(CC)Cc1ccccc1-2	16	-9	12	1	-18
COc1cccc([C@@H]2Oc3ccc(OC)cc3C(=O)[C@H]2O)c1	34	6	3	-15	-15
Oc1[nH]c2ccccc2c1N=Nc1nc2ccccc2s1	58*	14	28	-8	37
CCN(CC)C(=O)[C@H]1C[C@H](CC(=O)NCCN2CCOCC2)C(=O)N2CCc3c([nH]c4cc(CCC(=O)N(C)C)ccc34)[C@]12C	19	-1	2	nt	nt
CCC(C)[C@H]1CNC(=S)N1CCc1cccc2ccccc12 (some centres not stated)	16	46*	10	1	22

Compound activity as filed in PubChem BioAssay.
